Assay results from ChEMBL document CHEMBL1126317, “2-(aminoalkyl)-5-nitropyrazolo[3,4,5-kl]acridines, a new class of anticancer agents” (1992).
The source made the active and inactive calls. The rule behind the calls is not given here.

Columns and labels:
L1210 [1] = test: In vitro antitumor activity against L1210 leukemia cell line.; format: functional; settings: Mus musculus, read-out: ID50 (the source's name)
Mus musculus [2] = test: In vivo antitumor activity of the compound(ip, 6.25 mg/kg for 5 days) against CD2F1 mice implanted intraperitoneally with P388 leukemia cells; Day 30 survivors=1/6; format: functional; settings: route intraperitoneal
Mus musculus [3] = test: In vivo antitumor activity of the compound(ip, 6.25 mg/kg for 5 days) against CD2F1 mice implanted intraperitoneally with P388 leukemia cells.; format: functional; settings: route intraperitoneal
Mus musculus [4] = test: In vivo antitumor activity of the compound(ip, 3.12 mg/kg for 5 days) against CD2F1 mice implanted intraperitoneally with P388 leukemia cells; Day 30 survivors=2/6; format: functional; settings: route intraperitoneal
Mus musculus [5] = test: In vivo antitumor activity of the compound(ip, 3.12 mg/kg for 5 days) against CD2F1 mice implanted intraperitoneally with P388 leukemia cells.; format: functional; settings: route intraperitoneal
Mus musculus [6] = test: In vivo antitumor activity of the compound(ip, 3.12 mg/kg for 5 days) against CD2F1 mice implanted intraperitoneally with P388 leukemia cells; Day 30 survivors=3/6; format: functional; settings: route intraperitoneal
[7] = Ratio of the ID50's showing antitumor activity against HCT-8 and L1210 leukemia cell lines.; format: functional
Outline: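 Ratio taken as ID50 in HCT-8 cells divided by ID50 in L1210 cells, both ID50s expressed as molar concentrations.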

HCT-8 = test: In vitro antitumor activity against HCT-8 colon cancer cell line.; format: functional; settings: Homo sapiens, read-out: ID50 (the source's name)
Mus musculus [8] = test: In vivo antitumor activity of the compound(ip, 50 mg/kg for 5 days) against CD2F1 mice implanted intraperitoneally with P388 leukemia cells.; format: functional; settings: route intraperitoneal
Mus musculus [9] = test: In vivo antitumor activity of the compound(ip, 25 mg/kg for 5 days) against CD2F1 mice implanted intraperitoneally with P388 leukemia cells.; format: functional; settings: route intraperitoneal
Mus musculus [10] = test: In vivo antitumor activity of the compound(ip, 3.13 mg/kg for 5 days) against CD2F1 mice implanted intraperitoneally with P388 leukemia cells.; format: functional; settings: route intraperitoneal
Mus musculus [11] = test: In vivo antitumor activity of the compound(ip, 12.5 mg/kg for 5 days) against CD2F1 mice implanted intraperitoneally with P388 leukemia cells.; format: functional; settings: route intraperitoneal
Mus musculus [12] = test: In vivo antitumor activity of the compound(ip, 12.5 mg/kg for 5 days) against CD2F1 mice implanted intraperitoneally with P388 leukemia cells; Day 30 survivors=1/6; format: functional; settings: route intraperitoneal
L1210 [13] = test: In vitro antitumor activity against L1210 leukemia cell line; IA= Inactive; format: functional, cell-based; settings: Mus musculus
Mus musculus [14] = test: In vivo antitumor activity of the compound(ip, 50 mg/kg for 5 days) against CD2F1 mice implanted intraperitoneally with P388 leukemia cells; Day 30 survivors=3/6; format: functional; settings: route intraperitoneal
Mus musculus [15] = test: In vivo antitumor activity of the compound(ip, 200 mg/kg for 5 days) against CD2F1 mice implanted intraperitoneally with P388 leukemia cells.; format: functional; settings: route intraperitoneal
Mus musculus [16] = test: In vivo antitumor activity of the compound(ip, 100 mg/kg for 5 days) against CD2F1 mice implanted intraperitoneally with P388 leukemia cells.; format: functional; settings: route intraperitoneal

In the case of COc1ccc2c(c1Cl)-c1nn(CCCN(C)C)c3ccc([N+](=O)[O-])c(c13)N2.CS(=O)(=O)O, the IC50 (L1210 [1]) is reported as 100 nM, the Activity (Mus musculus [2]) is reported as 1 and the T/C (Mus musculus [3]) is reported as 221%.

CN(C)CCN1Nc2c3cc(O)ccc3nc3c([N+](=O)[O-])ccc1c23.CS(=O)(=O)O gave an IC50 (L1210 [1]) of 2.7 nM, an Activity (Mus musculus [4]) of 2 and a T/C (Mus musculus [5]) of 228%.

CN(C)CCCN1Nc2c3cc(O)ccc3nc3c([N+](=O)[O-])ccc1c23.CS(=O)(=O)O showed an IC50 (L1210 [1]) of 1.8 nM, an Activity (Mus musculus [6]) of 3 and a T/C (Mus musculus [5]) of 270%. The Ratio [7] was 6.7 and the IC50 (HCT-8) was 12 nM.

CCN(CC)CCN1Nc2c3cc(O)c(Cl)cc3nc3c([N+](=O)[O-])ccc1c23.CS(=O)(=O)O showed an IC50 (L1210 [1]) of 150 nM and a T/C (Mus musculus [8]) of 125%.

CCN(CC)CCOc1ccc2c(c1)-c1nn(CCN(CC)CC)c3ccc([N+](=O)[O-])c(c13)N2.CS(=O)(=O)O showed an IC50 (L1210 [1]) of 500 nM and a T/C (Mus musculus [8]) of 118%.

In the case of CCN(CC)CCCN1Nc2c3cc(OC)ccc3nc3c([N+](=O)[O-])ccc1c23.CS(=O)(=O)O, the IC50 (L1210 [1]) is reported as 1300 nM and the T/C (Mus musculus [9]) is reported as 210%.

Work on CCOC(=O)Oc1ccc2c(c1)-c1nn(CCN(CC)CC)c3ccc([N+](=O)[O-])c(c13)N2.CS(=O)(=O)O yielded a T/C (Mus musculus [10]) of 243%.

For CCN(CC)CCN1Nc2c3cc(OCc4ccccc4)ccc3nc3c([N+](=O)[O-])ccc1c23.CS(=O)(=O)O, the IC50 (L1210 [1]) was 27 nM and the T/C (Mus musculus [8]) was 200%.

For CCCC(=O)Oc1ccc2c(c1)-c1nn(CCN(CC)CC)c3ccc([N+](=O)[O-])c(c13)N2.CS(=O)(=O)O, the IC50 (L1210 [1]) was 4.3 nM and the Activity (Mus musculus [2]) was 1.

With CS(=O)(=O)O.O=[N+]([O-])c1ccc2c3c(nn2CCN2CCCC2)-c2cc(O)ccc2Nc13 the IC50 (L1210 [1]) was 3 nM and the T/C (Mus musculus [5]) was 250%.

Compound COc1cc(OC)c2c(c1)-c1nn(CCN(C)C)c3ccc([N+](=O)[O-])c(c13)N2 has an IC50 (L1210 [1]) of 210 nM.

With COc1ccc2c(c1)-c1nn(CCNCCO)c3ccc([N+](=O)[O-])c(c13)N2 the IC50 (L1210 [1]) was 450 nM.

In the case of C=CCOc1ccc2nc3c([N+](=O)[O-])ccc4c3c(c2c1)NN4CCCN(C)C.CS(=O)(=O)O, the IC50 (L1210 [1]) is reported as 2200 nM and the T/C (Mus musculus [11]) is reported as 221%.

For CN(C)CCCN1Nc2c3ccccc3nc3c([N+](=O)[O-])ccc1c23.CS(=O)(=O)O, the IC50 (L1210 [1]) was 190 nM, the Activity (Mus musculus [12]) was 1 and the T/C (Mus musculus [11]) was 214%.

For COc1ccc2c(c1)-c1nn(CCO)c3ccc([N+](=O)[O-])c(c13)N2, the ID50 (L1210 [13]) was “inactive”.

With CN(C)CCCN1Nc2c3ccc(O)cc3nc3c([N+](=O)[O-])ccc1c23.Cl the IC50 (L1210 [1]) was 6700 nM and the T/C (Mus musculus [8]) was 140%.

Work on CCN(CC)CCN1Nc2c3c(OC)cc(OC)cc3nc3c([N+](=O)[O-])ccc1c23.CS(=O)(=O)O yielded an IC50 (L1210 [1]) of 490 nM and a T/C (Mus musculus [8]) of 94%.

In the case of CCCCOc1ccc2c(c1)-c1nn(CCN(CC)CC)c3ccc([N+](=O)[O-])c(c13)N2.CS(=O)(=O)O, the IC50 (L1210 [1]) is reported as 12 nM and the T/C (Mus musculus [11]) is reported as 209%.

With COc1ccc2c(c1)-c1nn(CCN(C)C)c3ccc([N+](=O)[O-])c(c13)N2.CS(=O)(=O)O the IC50 (L1210 [1]) was 400 nM and the Activity (Mus musculus [14]) was 3.

CCN(CC)CCN1Nc2c3cc(SC)ccc3nc3c([N+](=O)[O-])ccc1c23.CS(=O)(=O)O showed an IC50 (L1210 [1]) of 1100 nM, a T/C (Mus musculus [8]) of 114% and a Ratio [7] of 0.32. The IC50 (HCT-8) was 350 nM.

For COc1ccc2c(c1)-c1nn(CCN3CCCC3)c3ccc([N+](=O)[O-])c(c13)N2.CS(=O)(=O)O, the IC50 (L1210 [1]) was 160 nM and the T/C (Mus musculus [9]) was 211%.

CCN(CC)CCN1Nc2c3c(O)cccc3nc3c([N+](=O)[O-])ccc1c23.CS(=O)(=O)O gave an IC50 (L1210 [1]) of 600 nM and a T/C (Mus musculus [15]) of 117%.

In the case of CCN(CC)CCN1Nc2c3ccc(O)cc3nc3c([N+](=O)[O-])ccc1c23.CS(=O)(=O)O, the IC50 (L1210 [1]) is reported as 83 nM and the T/C (Mus musculus [9]) is reported as 130%.

CN(C)CCN1Nc2c3cc(N(C)C)ccc3nc3c([N+](=O)[O-])ccc1c23.CS(=O)(=O)O showed an IC50 (L1210 [1]) of 600 nM and a T/C (Mus musculus [9]) of 189%.

With CCN(CC)CCN1Nc2c3cccc(OC)c3nc3c([N+](=O)[O-])ccc1c23.CS(=O)(=O)O the IC50 (L1210 [1]) was 640 nM and the T/C (Mus musculus [16]) was 111%.
